Here are results for three compounds from article PMC1915607 (Investigational New Drugs, 2007).

The structures appear in SMILES notation. Values joined by “and” are separate entries in the source; they are usually repeats but may differ in a detail not shown here. Identical values can stand only once. Like-named read-outs stand apart in the source and are kept apart here. Marks after values point to notes of the source that are not given here.

The subject of data set [1] is CYP3A4/5. As to conditions: cited from earlier work.
A short description of data set [2]: Plasma pseudopharmacokinetics of total radioactivity. The format is in vivo, human. A digest of the protocol:
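Same dosing, with separate, simultaneous plasma samples taken to 168 h. Total radioactivity was measured by AMS after combustion with CuO at 900°C and graphitisation at 500–550°C. Natural 14C background was subtracted, and values were converted to equivalents via carbon content and specific activity. Quantitation limit was <4 DPM/ml. Non-compartmental pseudo-parameters were derived, and AUClast ratio = parent AUClast / TRA AUClast. Outliers were assessed by Dixon's Q test.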

For data set [3] the following is noted: phase II, cited from earlier work.
Data set [4] can be described thus: Urinary and faecal recovery. The format is in vivo, human. The conditions noted are these: for Radioactivity U/F ratio (urinary recovery relative to faecal recovery) / Recovery of ixabepilone in urine: 0–168 h; for Recovery of ixabepilone in urine: unchanged ixabepilone.
A short description of data set [5]: Stability of [14C]-labelled ixabepilone. The format is physicochemical.
Data set [6] can be described thus: Plasma pharmacokinetics of unchanged ixabepilone. Type of data set: in vivo, human. A digest of the protocol: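 Eight advanced-cancer patients received a single 3 h IV infusion of 70 mg, 80 nCi [14C]-labelled test compound in Cremophor EL:ethanol diluted in Lactated Ringer's, with oral H1/H2 premedication. Blood was drawn 0–168 h and plasma was stored below −20°C. Parent was measured by isocratic LC-ESI-MS/MS (standard curve 2–500 ng/ml). Non-compartmental analysis gave AUCinf, CL=dose/AUCinf, and infusion-corrected Vss.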

For data set [7] the following is noted: phase I dose escalation study, 11 patients, 40 mg/m^2; cited from earlier work.
For data set [8] the following is noted: literature value, no reference given, cited from earlier work.
Setting [9] is: inter-patient variability, flat 70 mg dose, this study.
Where [10] appears, read: plasma, individual patients 1-8, 3 h iv infusion 70 mg.

In the case of `C/C(=C\c1csc(C)n1)[C@@H]1C[C@@H]2O[C@]2(C)CCC[C@H](C)[C@H](O)[C@@H](C)C(=O)C(C)(C)[C@@H](O)CC(=O)N1` [ixabepilone, 15-desoxy-15-aza-epothilone B], the CYP3A4/5 substrate result in data set [1] is given as “CYP3A4/5 substrate”. For the same compound, the “Initial distribution phase, duration” value in data set [2] (TRA in plasma) and in data set [6] (unchanged ixabepilone in plasma) was “approximately 10 h” each time. Also, the “AUClast ratio (AUClast ixabepilone / AUClast TRA)” value in data set [2] (plasma, individual patients 1-8, patient 1 outlier) was 0.26 and 0.06 and 1.62^b and 0.25 and 0.19 and 0.12 and 0.18. The Response rate in data set [3] (hormone-refractory metastatic prostate cancer) was 33%; in data set [3] (metastatic breast cancer, 6 to 40 mg/m^2 iv over 1 to 3 h) it was 12–44%; in data set [3] (metastatic renal cell carcinoma), 14%; in data set [3] (non-small cell lung cancer), 14%. The “Radioactivity U/F ratio (urinary recovery relative to faecal recovery)” value was 0.48 and 0.29 and 3.05 and 0.24 and 0.31 and 0.39 and 1.97 and 0.30 in data set [4] (individual patients 1-8); 0.33^b in data set [4] (mean, patients 4 and 8 not included). Moreover, the “Recovery of ixabepilone in urine” value in data set [4] (individual patients 1-8) was 4.0 % of dose and 6.12 % of dose and 6.03 % of dose and 4.02 % of dose and 5.07 % of dose and 4.66 % of dose and 7.76 % of dose and 3.32 % of dose and 5.46 % of dose; in data set [4] (mean of 8 patients), 5.30 % of dose. Moreover, in data set [4] (first 24 h), the “Urinary radioactivity excreted in the first 24 h” value was 17 % of dose. Besides, the “Ixabepilone Clrenal” value in data set [4] (individual patients 1-8) was 1.98 L/h and 1.87 L/h and 1.46 L/h and 1.16 L/h and 1.19 L/h and 1.92 L/h and 0.61 L/h and 1.58 L/h. Moreover, the “Share of total urinary ixabepilone excreted in the first 24 h” value in data set [4] (of total urinary ixabepilone) worked out at 76%. In addition, the “Share of total urinary radioactivity excreted in the first 24 h” value in data set [4] (of total urinary radioactivity) turned out to be 65%. Also, the “Stability of labelled drug (autoradiolysis)” value in data set [5] (conventional [14C]-levels (100 μCi in a typical human radio-tracer study)) is listed as “very unstable”; in data set [5] (specific activity of 1.5 μCi/mg) it was “unstable”; in data set [5] (specific activity of less than 10 nCi/mg) it was “stable”. Moreover, the “Time to maximum plasma concentration” value in data set [6] (3 h infusion, in words) is given as “around the end of infusion”. The clearance – broadly, a measure of how efficiently the substance is removed, as volume per time – in data set [6] (human, plasma, intravenous, 70 mg, Ixabepilone Cl, mean of 8 patients) was 422 mL/min. For the same compound, in data set [6] (human, plasma, intravenous, 70 mg, Ixabepilone Vss, plasma, mean of 8 patients), the Vd (usually a proportionality between amount in the body and measured concentration, not a real space) was determined as 1150 L. This compound also yielded a Half-life in data set [6] (human, plasma, intravenous, 70 mg, Ixabepilone t1/2, plasma, mean of 8 patients) of over 50 h. Further, the “Coefficient of variation for AUCinf of ixabepilone” value is on record as 24% in data set [6] (setting [9]) and 46% in data set [7]. In addition, the “Coefficient of variation for Cl of ixabepilone” value is reported as 21% in data set [6] (setting [9]) and 38% in data set [7]. Moreover, in data set [6] (setting [10]), the “Ixabepilone AUCinf” value is 2220 ng·h/mL and 3350 ng·h/mL and 2970 ng·h/mL and 2990 ng·h/mL and 4320 ng·h/mL and 2520 ng·h/mL and 2290 ng·h/mL. Further, in data set [6] (setting [10]), the “Ixabepilone AUClast” value was 1930 ng·h/mL and 3060 ng·h/mL and 2750 ng·h/mL and 2830 ng·h/mL and 3820 ng·h/mL and 2420 ng·h/mL and 2170 ng·h/mL. In data set [6] (setting [10]), the “Ixabepilone Cl” value was 31.6 L/h and 20.9 L/h and 23.6 L/h and 23.4 L/h and 16.2 L/h and 27.8 L/h and 30.5 L/h. Moreover, the “Ixabepilone Vss” value in data set [6] (setting [10]) was 1520 L and 1635 L and 1275 L and 1174 L and 929 L and 1027 L and 756 L and 912 L. Further, in data set [6] (setting [10]), the “Ixabepilone t1/2” value is 71.5 h and 47.2 h and 51.7 h and 53.0 h and 67.4 h and 23.5 h and 36.7 h.

With `CC[C@]1(O)C[C@H]2CN(CCc3c([nH]c4ccccc34)[C@@](C(=O)OC)(c3cc4c(cc3OC)N(C=O)[C@H]3[C@@](O)(C(=O)OC)[C@H](OC(C)=O)[C@]5(CC)C=CCN6CC[C@]43[C@@H]65)C2)C1` [vincristine], the Half-life entry in data set [8] (in words) is on record as “several days”.

`CC[C@]1(O)C[C@@H]2CN(CCc3c([nH]c4ccccc34)[C@@](C(=O)OC)(c3cc4c(cc3OC)N(C)[C@H]3[C@@](O)(C(N)=O)[C@H](O)[C@]5(CC)C=CCN6CC[C@]43[C@@H]65)C2)C1` [vindesine]: in data set [8], the Half-life was 12 to 42 h.
